The results in this text go back to ChEMBL document CHEMBL1138900, “2,5-diketopiperazines as potent, selective, and orally bioavailable oxytocin antagonists. 3. Synthesis, pharmacokinetics, and in vivo potency” (J Med Chem, 2006).

Data set [1] can be described thus: Clearance in rat. The note with it: in vivo. In kind it is ADME, organism-based. The procedure, abridged:
(§1)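 Rat pharmacokinetics, n = 4; dosed at 5 mg/kg in 5% DMSO/95% PEG400. AUC in ng·h mL⁻¹, clearance in mL min⁻¹ kg⁻¹, half-life in h.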

Data set [2] is described as follows: Oral bioavailability in rat. In kind it is ADME, organism-based. To be noted: in vivo.
Data set [3] can be described thus: Clearance in dog. Format: ADME, organism-based, Canis lupus familiaris. To be noted: in vivo. An outline of the steps:
(§2)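 Dog pharmacokinetics, n = 3; dosed at 0.6 mg/kg in 5% DMSO/95% PEG400. AUC reported as ng·h mL⁻¹ and clearance as mL min⁻¹ kg⁻¹.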

Data set [4] in a line: Oral bioavailability in dog. To be noted: in vivo. In kind it is ADME, organism-based, Canis lupus familiaris.
The nature of data set [5]: Lipophilicity, log D by CHI method. In kind it is physicochemical. To be noted: read-out: Log D. An outline of the steps:
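Lipophilicity determined by an HPLC-based method.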

Data set [6] concerns the target T1, Oxytocin receptor (Homo sapiens, UniProt P30559).
T1 sequence (P30559 whole entry): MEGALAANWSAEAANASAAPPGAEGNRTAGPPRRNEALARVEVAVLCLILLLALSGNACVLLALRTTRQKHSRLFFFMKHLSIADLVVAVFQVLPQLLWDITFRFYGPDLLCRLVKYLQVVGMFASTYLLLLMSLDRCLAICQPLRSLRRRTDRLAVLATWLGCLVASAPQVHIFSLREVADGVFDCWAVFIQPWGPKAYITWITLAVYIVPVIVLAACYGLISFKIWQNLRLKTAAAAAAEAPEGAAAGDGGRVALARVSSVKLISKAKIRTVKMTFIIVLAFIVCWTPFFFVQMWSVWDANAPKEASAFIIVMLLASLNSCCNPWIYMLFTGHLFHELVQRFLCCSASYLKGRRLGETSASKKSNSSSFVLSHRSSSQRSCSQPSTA
Description: Displacement of [3H]oxytocin from human OTR. (In general: In a radioligand displacement assay an active substance lowers the binding of a labelled ligand.)

A short description of data set [7]: AUC in rat. Format: ADME, organism-based. The arrangement: concentration or dose not given beside the values. The note with it: plasma. An outline of the steps:
as §1

The nature of data set [8]: AUC in dog. Format: ADME, organism-based, Canis lupus familiaris. The arrangement: concentration or dose not given beside the values. To be noted: plasma. An outline of the steps:
as §2

Data set [9] can be described thus: Solubility of the compound. In kind it is physicochemical. An outline of the steps: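 Aqueous solubility (mg mL⁻¹) measured by precipitation followed by HPLC.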
The test system of the next data set is Rattus norvegicus. Description: Reduction in oxytocin-induced uterine contraction in iv dosed anaesthetized rat. In kind it is functional, organism-based. An outline of the steps:
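Anaesthetized rats; uterine contractions elicited by iv oxytocin at a standard dose of 0.3 ug/kg. Test compound then given iv in rising doses (0.1, 0.3, 1 mg/kg) and the fall in contractility recorded. Plasma IC50 taken as the plasma concentration giving 50% inhibition of the response to the standard oxytocin dose.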

Data set [10] deals with T2, Oxytocin receptor (Rattus norvegicus, UniProt P70536).
T2 sequence (P70536 whole entry): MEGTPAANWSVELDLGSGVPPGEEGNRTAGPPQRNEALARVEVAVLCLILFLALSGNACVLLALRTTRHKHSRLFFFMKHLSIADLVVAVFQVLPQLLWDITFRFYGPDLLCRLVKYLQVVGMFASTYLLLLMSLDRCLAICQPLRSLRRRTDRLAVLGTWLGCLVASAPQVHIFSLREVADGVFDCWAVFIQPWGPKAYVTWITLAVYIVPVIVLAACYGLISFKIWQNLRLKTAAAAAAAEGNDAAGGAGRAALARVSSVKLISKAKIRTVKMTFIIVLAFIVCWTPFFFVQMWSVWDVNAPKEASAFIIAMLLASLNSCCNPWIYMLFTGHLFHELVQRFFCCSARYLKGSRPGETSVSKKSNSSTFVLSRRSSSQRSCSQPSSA
The data set is described as follows: Displacement of [3H]oxytocin from rat OTR.

The term clearance denotes a measure of how efficiently the substance is removed, as volume per time. As a reminder, the bioavailability is the share of a dose that reaches the circulation, judged against a reference dose that is usually intravenous. What is called pKi is −log10 of the Ki, conventionally taken in molar units. A word on the AUC: it is the area under the concentration-time curve, a measure of exposure. The term solubility denotes how much of the substance goes into solution per volume. The pIC50 is −log10 of the IC50, conventionally taken in molar units.

pIC50, pKi: −log10 of the molar value. Values after ≈ are worked out from the molar mass of the structure shown. Where a SMILES comes first, the peptide text is derived from it. Bridges are numbered along the chain shown (N, C = ends). [ ]: non-standard residue; d: D form. Orn = NCCC[C@H](N)C(=O)O; Mpa = O=C(O)CCS

As to `CC(C)C[C@@H]1C(=O)N[C@H](C2Cc3ccccc3C2)C(=O)N1[C@@H](C(=O)NC(C)C)c1ccc(N(C)C)cc1`, the clearance in [1] is 48 mL/min/kg; in data set [3] it was 15 mL/min/kg. Besides, the bioavailability in data set [2] was 2%; in data set [4], 50%.
Turning to `CC(C)C[C@@H]1C(=O)N[C@H](C2Cc3ccccc3C2)C(=O)N1[C@@H](C(=O)NCCN1CCCCC1)c1ccc(F)cc1`, the chromatographic logD in [5] was found to be 2.
As to `Cc1ccc([C@H](C(=O)NC(C)C)N2C(=O)[C@@H](C3Cc4ccccc4C3)NC(=O)[C@H]2CC(C)C)o1`, in data set [5], the chromatographic logD worked out at 3.3.
`CC(C)C[C@@H]1C(=O)N[C@H](C2Cc3ccccc3C2)C(=O)N1[C@@H](CO)c1ccc(F)cc1F` had a pKi on Oxytocin receptor [6] of 7.90. Moreover, the AUC in [7] was found to be 567 ng·h/mL.
`CC(C)C[C@@H]1C(=O)N[C@H](C2Cc3ccccc3C2)C(=O)N1[C@@H](C(=O)N(C)CCO)c1ccc(F)cc1F` had a pKi at Oxytocin receptor [6] of 9.90. The clearance in [1] worked out at 19 mL/min/kg; in data set [3] it was 6 mL/min/kg. The values for the bioavailability in [2] and in data set [4] were 55% and 14%, respectively. Further, in [5], the chromatographic logD was 2.8. Besides, the values for the AUC in data set [7] and in data set [8] were 2350 ng·h/mL and 200 ng·h/mL, respectively. The concentration in solution in data set [9] (solubility) was 159 µg/mL (≈ 310 µM).
For the molecule `CC(C)C[C@@H]1C(=O)N[C@H](C2Cc3ccccc3C2)C(=O)N1[C@@H](C(=O)N(C)Cc1ccccn1)c1ccc(F)cc1`, the chromatographic logD in data set [5] came out at 3.2.
As for `CC(C)C[C@@H]1C(=O)N[C@H](C2Cc3ccccc3C2)C(=O)N1[C@@H](C(=O)NC(C)(C)C)c1ccc2c(c1)OCO2`, on Oxytocin receptor [6], the pKi is 8.40. For the same molecule, the clearance stood at 34 mL/min/kg in data set [1] and 23 mL/min/kg in [3]. Also, the results for the bioavailability in [2] and in data set [4] were 48% and 14%, respectively. In addition, the chromatographic logD in data set [5] is 3.3.
For `CC(C)C[C@@H]1C(=O)N[C@H](C2Cc3ccccc3C2)C(=O)N1[C@@H](C(=O)N1CCOCC1)c1ccc(F)cc1F`, on Oxytocin receptor [6], the pKi is 8.90. For the same molecule, the clearance in data set [1] came to 16 mL/min/kg; in data set [3] it was 8 mL/min/kg. For the same molecule, the bioavailability in data set [2] was 41%; in [4] it was 7%. The chromatographic logD in data set [5] worked out at 3.2. For the same molecule, the AUC in data set [7] came to 2150 ng·h/mL; in data set [8], 100 ng·h/mL.
On to `CC(C)C[C@@H]1C(=O)N[C@H](C2Cc3ccccc3C2)C(=O)N1[C@@H](C(=O)O)c1ccc(F)cc1F`, for which, on Oxytocin receptor [6], the pKi is 9.20. The results for the clearance in data set [1] and in data set [3] were 53 mL/min/kg and 21 mL/min/kg, respectively. For the same molecule, the bioavailability in [2] is 30%; in data set [4], 5%. In addition, the chromatographic logD in data set [5] is 1.7. For the same molecule, the AUC came out at 805 ng·h/mL in data set [7] and 23 ng·h/mL in [8]. In data set [9], this molecule showed a solubility of 216 µg/mL (≈ 473 µM).
As to `CC(C)C[C@@H]1C(=O)N[C@H](C2Cc3ccccc3C2)C(=O)N1[C@@H](C(=O)NCC(F)(F)F)c1ccc(F)cc1`, the chromatographic logD in data set [5] was determined as 3.3.
Regarding `CC(C)C[C@@H]1C(=O)N[C@H](C2Cc3ccccc3C2)C(=O)N1[C@@H](C(=O)NC(C)(C)C)c1ccc(N2CCC(O)CC2)cc1`, the pKi at Oxytocin receptor [6] is 8.40. For the same molecule, the clearance in data set [1] turned out to be 26 mL/min/kg; in data set [3], 21 mL/min/kg. Further, the bioavailability was 24% in data set [2] and 10% in data set [4]. Further, the chromatographic logD in [5] was 2.4.
In the case of `CC(C)C[C@@H]1C(=O)N[C@H](C2Cc3ccccc3C2)C(=O)N1[C@@H](C(=O)NCCO)c1ccc(F)cc1`, the chromatographic logD in data set [5] was 2.3.
For `COc1ccc([C@H](C(=O)NC(C)(C)C)N2C(=O)[C@@H](C3Cc4ccccc4C3)NC(=O)[C@H]2CC(C)C)cc1F`, the chromatographic logD in data set [5] is 3.4.
On Oxytocin receptor [6], `CC(C)C[C@@H]1C(=O)N[C@H](C2Cc3ccccc3C2)C(=O)N1[C@@H](C(=O)N1CC(O)C1)c1ccc(F)cc1F` had a pKi of 9.20. This molecule also gave a clearance in data set [1] of 19 mL/min/kg. The molecule also registered a bioavailability in data set [2] of 12%. Moreover, the chromatographic logD in data set [5] stood at 2.8. In [7], this molecule gave an AUC of 540 ng·h/mL. In data set [9], this molecule registered a solubility of 187 µg/mL (≈ 366 µM).
Consider `CCNS(=O)(=O)c1ccc(-c2ccc([C@H](C(=O)NC(C)(C)C)N3C(=O)[C@@H](C4Cc5ccccc5C4)NC(=O)[C@H]3CC(C)C)cc2)cc1`, for which the chromatographic logD in data set [5] is 3.4.
The molecule `CC(C)C[C@@H]1C(=O)N[C@H](C2Cc3ccccc3C2)C(=O)N1[C@@H](C(=O)N1CCC1)c1ccc(F)cc1F` had a pKi at Oxytocin receptor [6] of 9.20. Moreover, the clearance in data set [1] is 22 mL/min/kg; in [3], 4 mL/min/kg. In addition, the bioavailability amounted to 17% in [2] and 37% in data set [4]. Moreover, the chromatographic logD in data set [5] worked out at 3.3. The AUC in [7] worked out at 660 ng·h/mL; in data set [8] it was 710 ng·h/mL. The same molecule came in with a solubility in data set [9] of 1 µg/mL (≈ 2.02 µM).
As to `CC(C)C[C@@H]1C(=O)N[C@H](C2Cc3ccccc3C2)C(=O)N1[C@@H](C(=O)N1CCN(C)CC1)c1ccc(F)cc1`, the chromatographic logD in data set [5] stood at 2.7.
At Oxytocin receptor [6], `CC(C)C[C@@H]1C(=O)N[C@H](C2Cc3ccccc3C2)C(=O)N1[C@@H](C(=O)NC(C)(C)C)c1ccc2c(c1)CCO2` gave a pKi of 8.40. The clearance in [1] amounted to 39 mL/min/kg; in data set [3], 14 mL/min/kg. For the same molecule, the bioavailability in data set [2] was found to be 27%; in data set [4] it was 9%. Besides, the chromatographic logD in data set [5] amounted to 3.4.
Consider `CNC(=O)[C@@H](c1ccc(F)cc1F)N1C(=O)[C@@H](C2Cc3ccccc3C2)NC(=O)[C@H]1CC(C)C`, for which the pKi at Oxytocin receptor [6] was 9.40. Further, the clearance was 32 mL/min/kg in [1] and 13 mL/min/kg in [3]. Besides, the bioavailability in data set [2] was 98%; in data set [4] it was 11%. For the same molecule, in data set [5], the chromatographic logD came out at 2.9. For the same molecule, the AUC in data set [7] turned out to be 3690 ng·h/mL; in [8], 82 ng·h/mL. This molecule came in with a solubility in [9] of 89 µg/mL (≈ 190 µM).
The molecule `CC[C@@H](C)[C@@H]1C(=O)N[C@H](C2Cc3ccccc3C2)C(=O)N1[C@@H](C(=O)NC(C)C)c1ccc(N2CCOCC2)cc1` gave a negative-log Ki (pKi) at Oxytocin receptor [6] of 8.80. In addition, the results for the clearance in data set [1] and in [3] were 24 mL/min/kg and 6 mL/min/kg, respectively. Further, the values for the bioavailability in [2] and in data set [4] were 31% and 61%, respectively. The chromatographic logD in [5] worked out at 3.
For the molecule `CC(C)C[C@@H]1C(=O)N[C@H](C2Cc3ccccc3C2)C(=O)N1[C@@H](C(N)=O)c1ccc(F)cc1F`, on Oxytocin receptor [6], the pKi is 9.30. In addition, in data set [1], the clearance was 33 mL/min/kg. Moreover, in data set [2], the bioavailability is 22%. The chromatographic logD in data set [5] is 2.5. In addition, the AUC in [7] stood at 560 ng·h/mL. For the same molecule, in data set [9], the solubility stood at 1 µg/mL (≈ 2.2 µM).
On to `CCOc1ccc(C[C@H]2NC(=O)CCSSC[C@@H](C(=O)N3CCC[C@H]3C(=O)N[C@@H](CCCN)C(=O)NCC(N)=O)NC(=O)[C@H](CC(N)=O)NC(=O)[C@H]([C@@H](C)O)NC(=O)[C@H]([C@@H](C)CC)NC2=O)cc1` [ATOSIBAN] ([Mpa][dY](Et)ITNCP[Orn]G-NH2; disulfide 1-6), for which the pKi at Oxytocin receptor [6] and on Oxytocin receptor [10] was 7.40 in each case. Besides, in the data set on Rattus norvegicus, the Activity amounted to 0.63 mg/kg. Moreover, the pIC50 in the data set on Rattus norvegicus (Rattus norvegicus) is 6.73.
